This is an account of results in publication PMC2860721 (Journal of medicinal chemistry, 2010).

In brackets after ≈: the same amount, converted by molar mass.

Assay [1] deals with HIV. The following applies: cited from earlier work.
For assay [2], the system named is HIV. The following applies: cited from earlier work. This is another data set of the same source.
Assay [3] has as its system mock-infected MT-2 cells. As to the kind of experiment: Compound toxicity by XTT in mock-infected MT-2 cells. Format: cell-based. The following applies: Homo sapiens, MT2, read-out: IC50 (concentration that inhibits mock-infected cell growth by 50%). (Tetrazolium dyes change colour on reduction, which living cells bring about.)
Assay [4] relates to HIV-1NL4-3. As to the kind of experiment: HIV-1NL4-3 replication inhibition assay in MT-4 lymphocytes. Format: cell-based. As to conditions: HIV-1NL4-3 infected MT-4 lymphocytes. In short, it runs like this:
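MT-4 cells infected with HIV-1 NL4-3 or NL4-3 variants at MOI 0.01. Culture supernatants collected on day 4 post-infection. Viral replication read out by p24 antigen capture ELISA.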

In the case of `C=C(C)C1CCC2(C(=O)O)CCC3(C)C(CCC4C5(C)CCC(OC(=O)C(C)(C)CC(=O)O)C(C)(C)C5CCC43C)C12` (centres unmarked) [3-O-(2′,2′-dimethylsuccinyl) BA], the EC50 in assay [1] is 2.7 µM. As to `CC1(C)C=C2[C@H]3CC[C@@H]4[C@@]5(C)CCC(=O)C(C)(C)[C@@H]5CC[C@@]4(C)[C@]3(C)CC[C@@]2(C(=O)O)CC1` [Compound 3, moronic acid], the “EC50 (anti-HIV activity)” value in assay [2] is 0.1 µg/mL (≈ 0.22 µM).

With `C=C(C)[C@@H]1CC[C@]2(C(=O)O)CC[C@]3(C)[C@H](CC[C@@H]4[C@@]5(C)CC[C@H](OC(=O)C[C@H](C)C(=O)O)C(C)(C)[C@@H]5CC[C@]43C)[C@@H]12` [Compound 10, 3β-O-(3′S-Methylsuccinyl)-betulinic acid], the IC50 in assay [3] worked out at 32.8 µM. On to `C=C(C)[C@@H]1CC[C@]2(C(=O)O)CC[C@]3(C)[C@H](CC[C@@H]4[C@@]5(C)CC[C@H](OC(=O)C[C@](C)(CC)C(=O)O)C(C)(C)[C@@H]5CC[C@]43C)[C@@H]12` [Compound 12a, 3β-O-(3′S-Ethylmethylsuccinyl)-betulinic acid], for which the antiviral activity result in assay [4] was “active”. Take `C=C(C)[C@@H]1CC[C@]2(C(=O)O)CC[C@]3(C)[C@H](CC[C@@H]4[C@@]5(C)CC[C@H](OC(=O)C[C@@](C)(CC)C(=O)O)C(C)(C)[C@@H]5CC[C@]43C)[C@@H]12` [Compound 12b, 3β-O-(3′R-Ethylmethylsuccinyl)-betulinic acid]: the antiviral activity result in assay [4] is “no antiviral activity”.

For orientation: EC50 means the concentration at which the effect is half-maximal.
